{
  "source": "the EternaBench riboswitch data",
  "test_system": "MS2 coat protein",
  "test": "apparent Kd, MS2 coat protein; higher = weaker binding; RNA-MaP array; FMN 200 µM where present",
  "in_short": "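On Illumina sequencing-chip clusters, designs were transcribed by stalled E. coli RNA polymerase and titrated with SNAP-549-labelled MS2 coat protein (0.7 or 1.5 nM, doubling to 3 µM), without and then with constant ligand, in 100 mM Tris-HCl pH 7.5, 80 mM KCl, 4 mM MgCl2, BSA, DTT, yeast tRNA and Tween-20. Apparent Kd is the median of filtered per-cluster curve fits to green signal normalised to red-channel RNA signal and control-cluster median Fmax.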",
  "key": {"[1]": {"conditions": "designed as: OFF switch for flavin mononucleotide, no ligand"}, "[2]": {"conditions": "ligand present: flavin mononucleotide, designed as: OFF switch for flavin mononucleotide"}, "[3]": {"conditions": "designed as: ON switch for flavin mononucleotide, no ligand"}, "[4]": {"conditions": "ligand present: flavin mononucleotide, designed as: ON switch for flavin mononucleotide"}},
  "data": [
    {"sequence": "CCAUGGCAUGUAGGAUAUGUCUGACAAAGUCAGACAGAAGGACAUGAGGAUCACCCAUGUAAUGGAAAACCAAUAUAGCCAUGG", "values": [
      {"measurement": "apparent Kd", "setting": "[1]", "result": 7.62, "unit": "nM"},
      {"measurement": "apparent Kd", "setting": "[2]", "result": 11.3, "unit": "nM"}
    ]},
    {"sequence": "CUCUUCUCUGAGGAUAUUUUAUGUGUGGACGUGAAAGAAGGCAGUACAUGAGGAUCACCCAUGUGUCCCUCUGU", "values": [
      {"measurement": "apparent Kd", "setting": "[1]", "result": 126, "unit": "nM"},
      {"measurement": "apparent Kd", "setting": "[2]", "result": 216, "unit": "nM"}
    ]},
    {"sequence": "CAGGUAGCUACAGGAUAUACACAGCUCAGUAAACUGAGCAAAAGAACUACAUGAGGAUCACCCAUGUAGAAGGGUAGCUGCCUG", "values": [
      {"measurement": "apparent Kd", "setting": "[1]", "result": 16.8, "unit": "nM"},
      {"measurement": "apparent Kd", "setting": "[2]", "result": 18.8, "unit": "nM"}
    ]},
    {"sequence": "GUUCUUCCUGUAAGGAUAUCCAUGUAUCAAAGCAUGGAGAAGGUACAUGAGGAUCACCCAUGUCACCCGCGUUA", "values": [
      {"measurement": "apparent Kd", "setting": "[1]", "result": 20.2, "unit": "nM"},
      {"measurement": "apparent Kd", "setting": "[2]", "result": 45.3, "unit": "nM"}
    ]},
    {"sequence": "GCCAUCGCAUGAGGAUAUGGCACCGAAACGGUGCCAGAAGGCAUGUCAAUAGACAUGAGGAUCACCCAUGUAUUAUCGAUGGCA", "values": [
      {"measurement": "apparent Kd", "setting": "[3]", "result": 274, "unit": "nM"},
      {"measurement": "apparent Kd", "setting": "[4]", "result": 29.1, "unit": "nM"}
    ]},
    {"sequence": "UUUGCAUACCGAGGAUAUUCAUAUAAUAAAUAAACAUGAGGAUCACCCAUGUGGCGAAAGCCUAGGGAGAAGGCGGAAUGCUUU", "values": [
      {"measurement": "apparent Kd", "setting": "[3]", "result": 162, "unit": "nM"},
      {"measurement": "apparent Kd", "setting": "[4]", "result": 30.1, "unit": "nM"}
    ]},
    {"sequence": "AUAUCUCUAUUAGUUCCAAUACGAACAUGAGGAUCACCCAUGUAGGAUAUGCUAGAAGUUGUGUUGCAGAAGGACAAGUACCUU", "values": [
      {"measurement": "apparent Kd", "setting": "[1]", "result": 11.8, "unit": "nM"},
      {"measurement": "apparent Kd", "setting": "[2]", "result": 11.1, "unit": "nM"}
    ]},
    {"sequence": "CAAGGCGGUGAAGGAUAUACACGGGCGUUGCCAAACAUGAGGAUCACCCAUGUAGAAGGUCACCCUGAGAAGGCUUUAUGCCUA", "values": [
      {"measurement": "apparent Kd", "setting": "[1]", "result": 411, "unit": "nM"},
      {"measurement": "apparent Kd", "setting": "[2]", "result": 42.2, "unit": "nM"}
    ]},
    {"sequence": "CGCUGUCAUGCAGGAUAUGCAUUGGAUUACAAUGCAGAAGGGCGAUUACAUGAGGAUCACCCAUGUGUAGACAGUGAACAAGAG", "values": [
      {"measurement": "apparent Kd", "setting": "[3]", "result": 124, "unit": "nM"},
      {"measurement": "apparent Kd", "setting": "[4]", "result": 11.4, "unit": "nM"}
    ]},
    {"sequence": "UGAUAGGACAGAGGAUAUACAGAUAGGAUCUACUAUCAAACAAUCCUCACAUGAGGAUCACCCAUGUAGAAGGCUGUCCUAUCU", "values": [
      {"measurement": "apparent Kd", "setting": "[1]", "result": 106, "unit": "nM"},
      {"measurement": "apparent Kd", "setting": "[2]", "result": 888, "unit": "nM"}
    ]},
    {"sequence": "UAAUAAUAAUAAUAGCAGAAUUACAUGAGGAUCACCCAUGUAUAGGAUAUCGUCAGGAAUACUGACGAGAAGGAUACAUACUGC", "values": [
      {"measurement": "apparent Kd", "setting": "[1]", "result": 17.8, "unit": "nM"},
      {"measurement": "apparent Kd", "setting": "[2]", "result": 25.6, "unit": "nM"}
    ]},
    {"sequence": "ACGGUGGUCACAGGAUAUCCGGCCCGCGUGCCUGGAGAAGGGUGACUCAGAACCACAUGAGGAUCACCCAUGUGCCUUGCCGUA", "values": [
      {"measurement": "apparent Kd", "setting": "[3]", "result": 92.1, "unit": "nM"},
      {"measurement": "apparent Kd", "setting": "[4]", "result": 31.9, "unit": "nM"}
    ]},
    {"sequence": "GCUGGGUCAGGAUAUACAGGGUCGAAAGAUCUGUGAUACCUACAUGAGGAUCACCCAUGUAGAAGGGACUGGGC", "values": [
      {"measurement": "apparent Kd", "setting": "[1]", "result": 15.7, "unit": "nM"},
      {"measurement": "apparent Kd", "setting": "[2]", "result": 38.1, "unit": "nM"}
    ]},
    {"sequence": "CGUGCGUAUGUGAGGAUAUGCUGGUCCUUGGAUCGGCAGAAGGCACAUGAGGAUCACCCAUGUGGUGUCGUACU", "values": [
      {"measurement": "apparent Kd", "setting": "[1]", "result": 238, "unit": "nM"},
      {"measurement": "apparent Kd", "setting": "[2]", "result": 32.4, "unit": "nM"}
    ]},
    {"sequence": "UGGGUGGUCCGAGGAUAUGUCACAUGAGGAUCACCCAUGUAAAACCAAGAGACAGAAGGCGGACAUAGACGCCCAAUUGCGCUC", "values": [
      {"measurement": "apparent Kd", "setting": "[3]", "result": 30.7, "unit": "nM"},
      {"measurement": "apparent Kd", "setting": "[4]", "result": 5.03, "unit": "nM"}
    ]},
    {"sequence": "GUAGCAUUCUGAGGAUAUUCAUAUAAUAAAUAAACAUGAGGAUCACCCAUGUGGCGAAAGCCUUGGGAGAAGGCAGUAUGCUAC", "values": [
      {"measurement": "apparent Kd", "setting": "[3]", "result": 660, "unit": "nM"},
      {"measurement": "apparent Kd", "setting": "[4]", "result": 42.1, "unit": "nM"}
    ]},
    {"sequence": "UUCGUGCAGCUUUGCUGUACGCGUACAUGAGGAUCACCCAUGUAGGAUAUGGUAGGCUUUGCUUACUAGAAGGAUAUAGUGAUC", "values": [
      {"measurement": "apparent Kd", "setting": "[1]", "result": 153, "unit": "nM"},
      {"measurement": "apparent Kd", "setting": "[2]", "result": 221, "unit": "nM"}
    ]},
    {"sequence": "AUGCUAGUGUGAGGAUAUACAUGAGGAUCACCCAUGUGUCCGAAGAACGGGACAUGACGUUCGUCGUAGAAGGUACAUUAGCAU", "values": [
      {"measurement": "apparent Kd", "setting": "[1]", "result": 18.7, "unit": "nM"},
      {"measurement": "apparent Kd", "setting": "[2]", "result": 46.8, "unit": "nM"}
    ]},
    {"sequence": "AAAUAACAUGAGGAUCACCCAUGUCCGCGCCAUCAAGGAUAUGGGUGCCGGCUAGGUCAGCUAGAAGGUGGUGGUG", "values": [
      {"measurement": "apparent Kd", "setting": "[3]", "result": 28.8, "unit": "nM"},
      {"measurement": "apparent Kd", "setting": "[4]", "result": 34.5, "unit": "nM"}
    ]},
    {"sequence": "UUUUAACAUGAGGAUCACCCAUGUGAGGAUAUCGAAAUUUAUAUUAAUAUUUUUAUUACGAGAAGGCACAUUUU", "values": [
      {"measurement": "apparent Kd", "setting": "[1]", "result": 73.5, "unit": "nM"},
      {"measurement": "apparent Kd", "setting": "[2]", "result": 69.8, "unit": "nM"}
    ]},
    {"sequence": "GCGCGCGCAGGAUAUACAAUGCGCGCGCGAAAGUGUGUGUUACAUGAGGAUCACCCAUGUAGAAGGGUGUGUGU", "values": [
      {"measurement": "apparent Kd", "setting": "[1]", "result": 539, "unit": "nM"},
      {"measurement": "apparent Kd", "setting": "[2]", "result": 492, "unit": "nM"}
    ]}
  ]
}
